The results in this text go back to ChEMBL document CHEMBL3098112, “Synthesis and evaluation of spiroisoxazoline oxindoles as anticancer agents” (Bioorg Med Chem, 2014).

The subject of data set [1] is HepG2. Description: Antiproliferative activity against human HepG2 cells after 24 hrs by MTS assay. The settings on record: HepG2, 24 h. Format: functional. The procedure, abridged: (§1)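 Cells plated (1×10^5 cells/mL) and treated about 24 h later with compounds in DMSO diluted in medium, 0.5 to 200 µM; viability read 24 h after treatment by MTS, absorbance 490 nm. GI50 from non-linear regression; mean ± SEM of three independent experiments. HCT116 and SW620 in McCoy's 5A, HepG2 in DMEM, all with 10% FBS, 37 °C, 5% CO2.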
For orientation: Formazan colour is commonly taken as a measure of viable cells.

Data set [2] has as its system SW-620. Description: Antiproliferative activity against human SW620 cells expressing p53 mutant after 24 hrs by MTS assay. Format: functional. The settings on record: SW-620, 24 h. The procedure, abridged:
as §1

Data set [3] relates to HCT-116. Description: Induction of apoptosis in p53-deficient human HCT116 cells assessed as caspase 3 activation after 24 hrs by Western blotting analysis. It is filed as functional, cell-based. The settings on record: in the assay text read “p53 wild-type” for “p53-deficient”. The procedure, abridged:
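HCT116 p53-/- cells seeded at 3×10^5 cells/mL and exposed to vehicle or compound at 25 and 50 µM for 24 h. Whole-cell extracts (60–80 µg) run on 8% and 14% SDS-PAGE and immunoblotted for caspase-3 or PARP-1/2. Bands quantified by densitometry and normalized to β-actin; three independent experiments.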
On the technique in general: Immunoblotting shows a protein as a band on a membrane.

In data set [4] the target is T1, Tumour suppressor p53/oncoprotein Mdm2 (Homo sapiens) (UniProt P04637+Q00987). Description: Inhibition of p53-MDM2 (unknown origin) interaction expressed in p53-deficient human HCT116 cells at 25 to 50 uM after 24 hrs by BiFC-based FACS flow cytometric analysis. Particulars: HCT-116. It is filed as cell-based. An outline of the steps:
(§2)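 HCT116 p53-/- cells co-transfected with V1-p53/MDM2-V2 BiFC plasmids (1 µg each, Lipofectamine 2000). Medium replaced 4–6 h post-transfection and compounds in DMSO added. Cells harvested at 24 h with accutase, resuspended in PBS, and complementation fluorescence measured by flow cytometry; n = 3.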
(In flow cytometry, cells or beads pass a laser one at a time.)

Data set [5] relates to Plasma. Description: Metabolic stability in human plasma up to 72 hrs by HPLC analysis. Format: ADME, cell-free.
Data set [6] relates to HCT-116. Description: Antiproliferative activity against p53-deficient human HCT116 cells after 24 hrs by MTS assay. Format: functional. The settings on record: HCT-116, 24 h. The procedure, abridged: as §1
For data set [7], the system named is HCT-116. Description: Induction of apoptosis in p53-deficient human HCT116 cells assessed as increase in PARP cleavage after 24 hrs by Western blotting analysis. Particulars: in the assay text read “p53 wild-type” for “p53-deficient”. It is filed as functional, cell-based.
For data set [8], the system named is HCT-116. Description: Antiproliferative activity against human HCT116 cells expressing p53 after 24 hrs by MTS assay. It is filed as functional. The settings on record: HCT-116, 24 h. The procedure, abridged: as §1
A short description of data set [9]: Half life in Sprague-Dawley rat liver microsomes by HPLC analysis in presence of NADPH-regenerating system. Format: ADME. An outline of the steps: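 Male Sprague–Dawley pooled liver microsomes in potassium phosphate pH 7.4 with NADPH regenerating system, preincubated 5 min at 37 °C. Reaction started with 4 µL of 10^-3 M DMSO stock. Aliquots quenched in acetonitrile, centrifuged, and supernatant analysed by RP-18 HPLC at 260 nm for half-life.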

A short description of data set [10]: Chemical stability in phosphate buffer at pH 7.4 up to 72 hrs by HPLC analysis. Format: physicochemical. The settings on record: pH 7.4, 72 h. The procedure, abridged: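 12.5 µL of 10^-2 M DMSO stock added to 2.5 mL potassium phosphate buffer (pH 7.4, 0.5 M) at 37 °C; aliquots taken at intervals into acetonitrile and analysed by RP-18 HPLC (acetonitrile/water 70:30, 1 mL/min, UV 260 nm, 25 °C) over 72 h.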

Data set [11] addresses T1, Tumour suppressor p53/oncoprotein Mdm2 (Homo sapiens). Description: Inhibition of p53-MDM2 (unknown origin) interaction expressed in p53-deficient human HCT116 cells at 10 to 50 uM after 24 hrs by BiFC-based FACS flow cytometric analysis. Format: cell-based. Particulars: HCT-116. The procedure, abridged: as §2

Calls of active or inactive are those of the source. The rule behind the calls is not given here. A value given as a limit tells only on which side of the number the result lay.

T1 sequence (P04637 whole entry, looked up): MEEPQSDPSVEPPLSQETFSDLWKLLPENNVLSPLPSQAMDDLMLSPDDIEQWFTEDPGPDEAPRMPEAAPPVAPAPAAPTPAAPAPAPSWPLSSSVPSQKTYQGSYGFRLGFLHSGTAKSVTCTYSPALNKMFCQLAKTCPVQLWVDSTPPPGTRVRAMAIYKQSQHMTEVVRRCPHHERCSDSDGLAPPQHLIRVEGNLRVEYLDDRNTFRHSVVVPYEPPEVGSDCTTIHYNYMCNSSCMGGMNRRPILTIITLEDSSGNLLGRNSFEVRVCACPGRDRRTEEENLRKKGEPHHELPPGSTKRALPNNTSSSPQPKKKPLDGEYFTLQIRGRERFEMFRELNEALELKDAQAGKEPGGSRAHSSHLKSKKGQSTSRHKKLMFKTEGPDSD
T1 sequence (Q00987 whole entry, looked up): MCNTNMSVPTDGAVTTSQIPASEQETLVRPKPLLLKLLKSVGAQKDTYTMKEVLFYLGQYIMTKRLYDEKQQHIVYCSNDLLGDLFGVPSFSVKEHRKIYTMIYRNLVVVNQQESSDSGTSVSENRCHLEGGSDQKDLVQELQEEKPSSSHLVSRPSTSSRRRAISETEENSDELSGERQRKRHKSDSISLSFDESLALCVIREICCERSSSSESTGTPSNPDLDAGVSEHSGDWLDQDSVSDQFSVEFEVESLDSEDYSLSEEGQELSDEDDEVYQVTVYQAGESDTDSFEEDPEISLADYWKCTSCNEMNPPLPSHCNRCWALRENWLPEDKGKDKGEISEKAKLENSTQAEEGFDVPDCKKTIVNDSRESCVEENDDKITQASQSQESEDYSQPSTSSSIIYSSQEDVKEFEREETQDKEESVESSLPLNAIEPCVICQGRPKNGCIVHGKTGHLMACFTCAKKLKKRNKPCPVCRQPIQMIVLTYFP

Take `COc1ccc(C2=NO[C@@]3(C(=O)Nc4ccccc43)[C@@H]2c2ccc(OC)cc2)cc1` (relative stereo): in [1], the GI50 (as a rule, the concentration giving 50% growth inhibition) is above 100 µM.
For `O=C1Nc2c(Cl)cccc2[C@]12ON=C(c1ccc([N+](=O)[O-])cc1)[C@H]2c1ccccc1` (relative stereo), the GI50 in data set [1] was 55.5 µM.
The compound `O=C1Nc2ccc([N+](=O)[O-])cc2[C@]12ON=C(c1ccccc1)[C@H]2c1ccccc1` (relative stereo) came in with a GI50 in [1] of 83.6 µM.
In turn, `O=C1Nc2ccccc2[C@]12ON=C(c1ccc([N+](=O)[O-])cc1)[C@H]2c1ccccc1` (relative stereo) showed a GI50 in [1] of 52.1 µM.
Turning to `COc1ccc(C2=NO[C@@]3(C(=O)Nc4cc(Cl)ccc43)[C@@H]2c2ccccc2)cc1` (relative stereo), the GI50 came out at 53.2 µM in [2], 38.1 µM in data set [1], 40.1 µM in data set [6] and 34.7 µM in data set [8]. For the same compound, the Activity entry in [3] and in data set [7] was “Dose-dependent effect” throughout. The inhibition result in [4] was “Active”. Besides, the Stability entry in [5] and in data set [10] was “Stable” throughout. Further, the half-life (usually the time in which the quantity being followed falls by half) in [9] is 3.15 h.
The compound `O=C1Nc2ccccc2[C@]12ON=C(c1ccccc1)[C@H]2c1ccccc1` (relative stereo) returned a GI50 in [1] above 100 µM.
As for `O=C1Nc2cc(Br)ccc2[C@]12ON=C(c1ccccc1)[C@H]2c1ccccc1` (relative stereo), the GI50 in data set [2] turned out to be 39.6 µM; in data set [1] it was 32.8 µM; in data set [6] it was 40.6 µM; in data set [8], 35 µM.
For the compound `COc1ccc([C@@H]2C(c3ccccc3)=NO[C@@]23C(=O)N(C)c2ccccc23)cc1` (relative stereo), the GI50 in data set [1] was above 100 µM.
For `COc1ccccc1C1=NO[C@@]2(C(=O)Nc3cc(Cl)ccc32)[C@@H]1c1ccccc1` (relative stereo), the GI50 in data set [2] is 36.7 µM; in data set [1], 35.7 µM; in [6], 35.6 µM; in data set [8] it was 30.5 µM.
As to `COc1ccc(C2=NO[C@@]3(C(=O)Nc4cc(Br)ccc43)[C@@H]2c2ccccc2)cc1` (relative stereo), the GI50 in [2] was 40.4 µM; in [1], 31.7 µM; in data set [6], 39 µM; in [8] it was 33.4 µM. Also, the Stability result in data set [5] and in [10] was “Stable” in each case. In addition, in data set [9], the half-life was 3.62 h.
As to `O=C1Nc2cc(Cl)ccc2[C@]12ON=C(c1ccccc1)[C@H]2c1ccccc1` (relative stereo), the GI50 was determined as 48.9 µM in data set [2], 37.1 µM in data set [1], 48.2 µM in data set [6] and 39.8 µM in data set [8]. Also, the inhibition result in data set [11] is “Active”.
In data set [1], `COc1ccc(C2=NO[C@@]3(C(=O)Nc4ccccc43)[C@@H]2c2ccccc2)cc1` (relative stereo) had a GI50 of 77.8 µM.
Compound `COc1ccc(C2=NO[C@@]3(C(=O)Nc4cc(Cl)ccc43)[C@@H]2c2ccc(OC)cc2)cc1` (relative stereo) yielded a GI50 in data set [1] above 100 µM.
Take `COc1ccc([C@@H]2C(c3ccccc3)=NO[C@@]23C(=O)Nc2ccccc23)cc1` (relative stereo): the GI50 in data set [1] is above 100 µM.
On to `O=C1Nc2cc(Cl)ccc2[C@]12ON=C(c1ccc([N+](=O)[O-])cc1)[C@H]2c1ccccc1` (relative stereo), for which the concentration for 50% growth inhibition (GI50) worked out at 33.5 µM in data set [2], 33.8 µM in data set [1], 39 µM in data set [6] and 32.4 µM in data set [8].
As to `Cc1ccc(C2=NO[C@@]3(C(=O)Nc4cc(Cl)ccc43)[C@@H]2c2ccccc2)cc1` (relative stereo), the GI50 in [2] worked out at 31.6 µM; in data set [1] it was 29.1 µM; in data set [6] it was 30.6 µM; in [8] it was 26.6 µM. The Activity result in [3] and in [7] was “Dose-dependent effect” in each case. For the same compound, the inhibition result in data set [4] was “Active”.
On to `COc1ccc(C2=N[C@@H](c3ccc(Cl)cc3)[C@@H](c3ccc(Cl)cc3)N2C(=O)N2CCNC(=O)C2)c(OC(C)C)c1` [NUTLIN-3], for which the GI50 amounted to 51.3 µM in data set [1] and 52.3 µM in data set [6].
As for `COc1ccc(C2=NO[C@@]3(C(=O)Nc4ccc([N+](=O)[O-])cc43)[C@@H]2c2ccccc2)cc1` (relative stereo), the GI50 in data set [1] was 53.1 µM.
The same measure, in the same setting: next, `COc1ccc(C2=NO[C@@]3(C(=O)Nc4c(Cl)cccc43)[C@@H]2c2ccccc2)cc1` (relative stereo): 55.8 µM.
